Assay results taken from ChEMBL document CHEMBL5058577, “EUbOPEN Chemogenomics Library 2 (Multiplex)” (2022).

System: Fibroblast
Experiment: Multiplex assay against human fibroblast
Format: toxicity, cell-based
Outline: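 Four dyes were applied at seeding to live cells: Hoechst33342, BioTracker Green Microtubule Cytoskeleton Dye, MitoTracker Red and Annexin V Alexa Fluor 680. Imaging after compound addition used a CQ1 microscope at 37°C and 5% CO2. CellPathfinder machine-learning gating then sorted cells into Hoechst high-intensity objects or normal cells, normal cells into healthy, pyknosed or fragmented nuclei, and pyknosed cells into mitotic or apoptotic, with tubulin, mitochondrial-mass and membrane-permeability phenotypes given as per cents of healthy-nucleus cells.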

[1] = 12 h, 1 µM, compound concentration 1 uM, replicate 1
[2] = 12 h, 1 µM, compound concentration 1 uM, replicate 2
[3] = 12 h, 10 µM, compound concentration 10 uM, replicate 1
[4] = 12 h, 10 µM, compound concentration 10 uM, replicate 2
[5] = 24 h, 1 µM, compound concentration 1 uM, replicate 1
[6] = 24 h, 1 µM, compound concentration 1 uM, replicate 2
[7] = 24 h, 10 µM, compound concentration 10 uM, replicate 1
[8] = 24 h, 10 µM, compound concentration 10 uM, replicate 2
[9] = 48 h, 1 µM, compound concentration 1 uM, replicate 1
[10] = 48 h, 1 µM, compound concentration 1 uM, replicate 2
[11] = 48 h, 10 µM, compound concentration 10 uM, replicate 1
[12] = 48 h, 10 µM, compound concentration 10 uM, replicate 2

`COc1ccc2c(c1OCc1ccccc1)C[C@@H](C(=O)O)N(C(=O)C(c1ccccc1)c1ccccc1)C2` [OLODANRIGAN] was tested, and the “Population Apoptotic (%)” value [1] was 46%, the “Population Fragmented Nuclei (%)” value [1] was 17% and the “Population Healthy Nuclei (%)” value [1] was 63%. The “Population Hoechst High Intensity Objects (%)” value [1] was 7%, the “Population Membrane Permeable-Phenotype (%)” value [1] was 1% and the “Population Mitochondria Different-Phenotype (%)” value [1] was 2%. For the same compound, the “Population Mitotic Cells (%)” value [1] was 53%, the “Population Normal (%)” value [1] was 92% and the “Population Pyknosed Nuclei (%)” value [1] was 19%. The “Population Tubulin-Different-Phenotype (%)” value [1] was 29%, the “Total Cell Count” value [1] was 157 and the “Population Apoptotic (%)” value [2] was 38%. The “Population Fragmented Nuclei (%)” value [2] was 21%, the “Population Healthy Nuclei (%)” value [2] was 50% and the “Population Hoechst High Intensity Objects (%)” value [2] was 1%. For the same compound, the “Population Membrane Permeable-Phenotype (%)” value [2] was 9%, the “Population Mitochondria Different-Phenotype (%)” value [2] was 5% and the “Population Mitotic Cells (%)” value [2] was 61%. The “Population Normal (%)” value [2] was 98%, the “Population Pyknosed Nuclei (%)” value [2] was 27% and the “Population Tubulin-Different-Phenotype (%)” value [2] was 57%. The “Total Cell Count” value [2] was 154, the “Population Apoptotic (%)” value [3] was 31% and the “Population Fragmented Nuclei (%)” value [3] was 11%. For the same compound, the “Population Healthy Nuclei (%)” value [3] was 65%, the “Population Hoechst High Intensity Objects (%)” value [3] was 0% and the “Population Membrane Permeable-Phenotype (%)” value [3] was 1%. For the same compound, the “Population Mitochondria Different-Phenotype (%)” value [3] was 7%, the “Population Mitotic Cells (%)” value [3] was 68% and the “Population Normal (%)” value [3] was 99%. For the same compound, the “Population Pyknosed Nuclei (%)” value [3] was 23%, the “Population Tubulin-Different-Phenotype (%)” value [3] was 28% and the “Total Cell Count” value [3] was 140. For the same compound, the “Population Apoptotic (%)” value [4] was 34%, the “Population Fragmented Nuclei (%)” value [4] was 18% and the “Population Healthy Nuclei (%)” value [4] was 54%. The “Population Hoechst High Intensity Objects (%)” value [4] was 5%, the “Population Membrane Permeable-Phenotype (%)” value [4] was 6% and the “Population Mitotic Cells (%)” value [4] was 65%. For the same compound, the “Population Normal (%)” value [4] was 94%, the “Population Pyknosed Nuclei (%)” value [4] was 26% and the “Population Tubulin-Different-Phenotype (%)” value [4] was 46%. The “Total Cell Count” value [4] was 162, the “Population Apoptotic (%)” value [5] was 65% and the “Population Fragmented Nuclei (%)” value [5] was 18%. For the same compound, the “Population Healthy Nuclei (%)” value [5] was 66%, the “Population Hoechst High Intensity Objects (%)” value [5] was 6% and the “Population Membrane Permeable-Phenotype (%)” value [5] was 0%. The “Population Mitochondria Different-Phenotype (%)” value [5] was 1%, the “Population Mitotic Cells (%)” value [5] was 34% and the “Population Normal (%)” value [5] was 93%. The “Population Pyknosed Nuclei (%)” value [5] was 15%, the “Population Tubulin-Different-Phenotype (%)” value [5] was 26% and the “Total Cell Count” value [5] was 159. The “Population Apoptotic (%)” value [6] was 38%, the “Population Fragmented Nuclei (%)” value [6] was 21% and the “Population Healthy Nuclei (%)” value [6] was 53%. For the same compound, the “Population Hoechst High Intensity Objects (%)” value [6] was 2%, the “Population Membrane Permeable-Phenotype (%)” value [6] was 9% and the “Population Mitochondria Different-Phenotype (%)” value [6] was 7%. The “Population Mitotic Cells (%)” value [6] was 61%, the “Population Normal (%)” value [6] was 97% and the “Population Pyknosed Nuclei (%)” value [6] was 25%. For the same compound, the “Population Tubulin-Different-Phenotype (%)” value [6] was 46%, the “Total Cell Count” value [6] was 146 and the “Population Apoptotic (%)” value [7] was 53%. For the same compound, the “Population Fragmented Nuclei (%)” value [7] was 10%, the “Population Healthy Nuclei (%)” value [7] was 68% and the “Population Hoechst High Intensity Objects (%)” value [7] was 2%. The “Population Membrane Permeable-Phenotype (%)” value [7] was 1%, the “Population Mitochondria Different-Phenotype (%)” value [7] was 3% and the “Population Mitotic Cells (%)” value [7] was 46%. For the same compound, the “Population Normal (%)” value [7] was 97%, the “Population Pyknosed Nuclei (%)” value [7] was 21% and the “Population Tubulin-Different-Phenotype (%)” value [7] was 21%. The “Total Cell Count” value [7] was 136, the “Population Apoptotic (%)” value [8] was 58% and the “Population Fragmented Nuclei (%)” value [8] was 17%. The “Population Healthy Nuclei (%)” value [8] was 62%, the “Population Hoechst High Intensity Objects (%)” value [8] was 3% and the “Population Membrane Permeable-Phenotype (%)” value [8] was 4%. For the same compound, the “Population Mitochondria Different-Phenotype (%)” value [8] was 4%, the “Population Mitotic Cells (%)” value [8] was 41% and the “Population Normal (%)” value [8] was 96%. The “Population Pyknosed Nuclei (%)” value [8] was 19%, the “Population Tubulin-Different-Phenotype (%)” value [8] was 50% and the “Total Cell Count” value [8] was 153. The “Population Apoptotic (%)” value [9] was 42%, the “Population Fragmented Nuclei (%)” value [9] was 27% and the “Population Healthy Nuclei (%)” value [9] was 58%. The “Population Hoechst High Intensity Objects (%)” value [9] was 3%, the “Population Membrane Permeable-Phenotype (%)” value [9] was 0% and the “Population Mitochondria Different-Phenotype (%)” value [9] was 2%. The “Population Mitotic Cells (%)” value [9] was 57%, the “Population Normal (%)” value [9] was 96% and the “Population Pyknosed Nuclei (%)” value [9] was 14%. For the same compound, the “Population Tubulin-Different-Phenotype (%)” value [9] was 20%, the “Total Cell Count” value [9] was 154 and the “Population Apoptotic (%)” value [10] was 41%. The “Population Fragmented Nuclei (%)” value [10] was 31%, the “Population Healthy Nuclei (%)” value [10] was 52% and the “Population Hoechst High Intensity Objects (%)” value [10] was 1%. For the same compound, the “Population Membrane Permeable-Phenotype (%)” value [10] was 1%, the “Population Mitochondria Different-Phenotype (%)” value [10] was 4% and the “Population Mitotic Cells (%)” value [10] was 58%. The “Population Normal (%)” value [10] was 98%, the “Population Pyknosed Nuclei (%)” value [10] was 15% and the “Population Tubulin-Different-Phenotype (%)” value [10] was 40%. For the same compound, the “Total Cell Count” value [10] was 156, the “Population Apoptotic (%)” value [11] was 57% and the “Population Fragmented Nuclei (%)” value [11] was 15%. For the same compound, the “Population Healthy Nuclei (%)” value [11] was 69%, the “Population Hoechst High Intensity Objects (%)” value [11] was 5% and the “Population Membrane Permeable-Phenotype (%)” value [11] was 1%. For the same compound, the “Population Mitochondria Different-Phenotype (%)” value [11] was 5%, the “Population Mitotic Cells (%)” value [11] was 42% and the “Population Normal (%)” value [11] was 94%. For the same compound, the “Population Pyknosed Nuclei (%)” value [11] was 15%, the “Population Tubulin-Different-Phenotype (%)” value [11] was 27% and the “Total Cell Count” value [11] was 146. The “Population Apoptotic (%)” value [12] was 61%, the “Population Fragmented Nuclei (%)” value [12] was 29% and the “Population Healthy Nuclei (%)” value [12] was 58%. The “Population Hoechst High Intensity Objects (%)” value [12] was 7%, the “Population Membrane Permeable-Phenotype (%)” value [12] was 3% and the “Population Mitotic Cells (%)” value [12] was 38%. For the same compound, the “Population Normal (%)” value [12] was 92%, the “Population Pyknosed Nuclei (%)” value [12] was 12% and the “Population Tubulin-Different-Phenotype (%)” value [12] was 45%. For the same compound, the “Total Cell Count” value [12] was 163.
